Where a chain is given by its changes, count along the chain named.

Common to all, as to type: cell-based, rabbit
For experiment [1], the target named is T1, D444E-EAAC1 (Oryctolagus cuniculus, UniProt P31597, D444E).
T1 sequence (P31597 1-524 D444E): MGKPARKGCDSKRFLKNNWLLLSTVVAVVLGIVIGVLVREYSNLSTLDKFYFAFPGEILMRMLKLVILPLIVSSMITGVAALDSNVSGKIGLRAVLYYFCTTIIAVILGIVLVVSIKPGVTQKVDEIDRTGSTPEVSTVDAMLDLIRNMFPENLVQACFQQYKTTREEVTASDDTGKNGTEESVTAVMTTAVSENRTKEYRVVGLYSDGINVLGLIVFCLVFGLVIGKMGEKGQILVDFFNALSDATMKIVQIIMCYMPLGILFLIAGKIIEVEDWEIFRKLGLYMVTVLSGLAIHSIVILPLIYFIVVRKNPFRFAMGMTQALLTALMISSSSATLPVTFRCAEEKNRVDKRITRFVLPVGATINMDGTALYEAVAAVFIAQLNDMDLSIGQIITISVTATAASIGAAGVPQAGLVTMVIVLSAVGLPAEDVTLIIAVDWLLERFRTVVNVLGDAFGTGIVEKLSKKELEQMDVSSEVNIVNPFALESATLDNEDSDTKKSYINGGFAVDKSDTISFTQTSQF
The experiment in a line: Blockade of sodium-dependent transient currents. To be noted: for Decay time of transient currents blocked: at +80 mV; for IC50: read-out: IC50 for substrates/blockers of charge movements, Xenopus oocytes, mean ± SEM. The essentials: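 Oocytes expressing the mutant were voltage clamped in ND96 (pH 7.5, HEPES) and stepped from −25 mV. Transients are buffer current minus buffer-plus-compound current. Charge is the sum of current–time integrals at −100 and +80 mV, normalised to 1 mM L-aspartate or 15 mM succinate, and fitted to a generalized Hill equation. Decay constants come from a first-order exponential fit; mean ± SEM of 3–10 oocytes.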

In experiment [2] the target is T2, WT-EAAC1 (Oryctolagus cuniculus, UniProt P31597).
T2 sequence (P31597 1-524): T1 sequence (P31597 1-524 D444E) with E444D
The experiment in a line: Substrate-induced steady-state transport currents in oocytes expressing WT. The settings on record: 2 mM.

Experiment [3] concerns the target T3, D444A mutant EAAC1 (Oryctolagus cuniculus, UniProt P31597, D444A).
T3 sequence (P31597 1-524 D444A): T1 sequence (P31597 1-524 D444E) with E444A
The experiment in a line: Blockade of sodium-dependent transient currents. The settings on record: read-out: IC50 for substrates/blockers of charge movements, Xenopus oocytes, mean ± SEM.

Experiment [4] addresses T4, D444C-EAAC1 (Oryctolagus cuniculus, UniProt P31597, D444C).
T4 sequence (P31597 1-524 D444C): T1 sequence (P31597 1-524 D444E) with E444C
The experiment in a line: Substrate-induced steady-state transport currents in oocytes expressing D444C. The settings on record: 2 mM L-aspartate (Fig. 1 C), other concentrations not given.

In experiment [5] the target is T5, D444C mutant EAAC1 (Oryctolagus cuniculus, UniProt P31597, D444C).
T5 sequence (P31597 1-524 D444C): T1 sequence (P31597 1-524 D444E) with E444C

Experiment [6] has as its target T6, D444E mutant EAAC1 (Oryctolagus cuniculus, UniProt P31597, D444E).
T6 sequence (P31597 1-524 D444E): T1 sequence (P31597 1-524 D444E)

Experiment [7] concerns the target T2, WT-EAAC1. The settings on record: 2 mM, NaSCN-based buffer. An outline of the steps:
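Two-electrode voltage clamp of oocytes in buffer with all NaCl replaced by NaSCN, grounded through a 2% agarose/2 M KCl bridge. Compounds were 2 mM; TBOA (10 μM) was added to a stopped bath. Steps from −25 mV to −100…+40 mV. Net steady-state current (with minus without) was normalised to the L-aspartate current at +40 mV; mean ± SEM of 3 oocytes (L-aspartate n = 6).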

The target of experiment [8] is T1, D444E-EAAC1. The experiment in a line: Substrate-induced steady-state transport currents in oocytes expressing D444E. The settings on record: 2 mM L-aspartate, other concentrations not given.

With `O=C(O)CCC(=O)O` [Succinate, succinate], the “Suppression of the transient currents” value in experiment [1] (2 mM) is reported as “only slightly suppressed”. Further, in experiment [1] (15 mM succinate), the “Decay time of transient currents blocked” value was 5.1 ± 0.7 ms. Moreover, the IC50 in experiment [1] is more than 6000 µM; in experiment [3], 870 ± 110 µM. The “Inhibition of the transient currents, concentration dependence” value in experiment [1] (up to 15 mM) is recorded as “saturation was not reached”. Also, the “Induction of steady-state transport currents” value in experiment [2] is “No steady-state transport currents”; in experiment [4], “unable to induce steady-state currents”. In addition, the “Inhibition of D-[3H]-aspartate uptake” value in experiment [5] is reported as “fully inhibited”; in experiment [6] it was “much less sensitive”. Besides, the “Effect on the anion conductance” value in experiment [7] is “not seen”.

Take `N[C@@H](CC(=O)O)C(=O)O` [L-Aspartate, L-aspartate]: the “Decay time of transient currents blocked” value in experiment [1] (10 mM compound) was 10.6 ± 1 ms. Also, the IC50 in experiment [1] amounted to 9 ± 1 µM; in experiment [3], 720 ± 80 µM. For the same compound, the “Induction of steady-state transport currents” value in experiment [8] is on record as “not observed”. For the same compound, the “Effect on the anion conductance” value in experiment [7] is “stimulated the anion conductance”.

The record behind these values is article PMC2151622 (The Journal of General Physiology, 2007).
